Data from ChEMBL document CHEMBL1122835, “Synthesis and pharmacology of the potent angiotensin-converting enzyme inhibitor N-[1(S)-(ethoxycarbonyl)-3-phenylpropyl]-(S)-alanyl-(S)-pyroglutamic acid” (J Med Chem, 1985).

Assays:
Rattus norvegicus [1] = experiment: Activity against the bradykinin Response in anesthetized normotensive rat, administered intravenously at dose 0.030 mg/kg; assay type: functional; details: dose 0.03 mg/kg; route intravenous
Procedure, shortened: (§1)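 Anesthetized (pentobarbital/barbital ip) male Charles River CD rats, 380–500 g, kept at 37 °C. Femoral artery blood pressure recorded. Control depressor response to bradykinin 1 μg/kg iv, then cumulative iv drug in 0.9% saline (1 mL/kg), 0.0033–0.27 mg/kg. Bk challenge 5 min after each dose. ED50 = dose giving a 50% change from control, by linear regression; N = 8.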

Rattus norvegicus [2] = experiment: Percent change was determined in bradykinin depressor response in anesthetized normotensive rat, administered intravenously at dose 0.090 mg/kg; assay type: functional; details: dose 0.09 mg/kg; route intravenous
Procedure, shortened: (§2)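 Male Charles River CD rats (380–500 g), pentobarbital Na 15 mg/kg plus barbital 220 mg/kg ip, tracheotomized, femoral artery/vein cannulated, kept at 37 °C. Control bradykinin 1 μg/kg iv depressor response, separate from angiotensin tests; drug iv in 0.9% saline (1 mL/kg, free base) 10 min later, Bk 5 min after each cumulative dose (0.0033–0.27 mg/kg). Maximum fall in arterial pressure versus control response; N = 8.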

Rattus norvegicus [3] = experiment: Effect on systolic blood pressure was determined in renal hypertensive rat, administered orally at a dose 3 mg/kg; assay type: functional, Artery; details: route oral
Procedure, shortened: (§3)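 Renal hypertensive rats were prepared by clipping the left renal artery (0.22-mm clip) in 4-week-old male CD rats and held 6 weeks. Overnight-fasted rats were dosed orally with aqueous solution (5 mL/kg), water as control. Tail-cuff systolic pressure and heart rate measured 2 h post-dose. ANOVA with Duncan's test; ED30 by linear regression.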

Rattus norvegicus [4] = organism: Rattus norvegicus; experiment: Effective dose was determined to increase the vasoResponse in rat; assay type: functional; procedure, shortened: as §1
Canis familiaris [5] = experiment: Effect on pressor response of angiotensin II in conscious dog at 60-65 min, dose 0.5 mg/kg administered orally; assay type: functional, Canis lupus familiaris; details: route oral
Procedure, shortened: (§4)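 Conscious fasted mongrel dogs of both sexes, 6.8–15.3 kg, with femoral cannulas. Drug given orally in 0.25% methylcellulose with 3% glycerin (2 mL/kg), n = 4 per dose. AI 0.3, AII 0.1 and NE 1 μg/kg iv challenges. The second pre-dose set served as control; response measured at 60–65 min post-dose.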

Rattus norvegicus [6] = experiment: Percent decrease in angiotensin I pressor response was measured in rat, administered intravenously at dose 0.81 mg/kg; assay type: functional; details: route intravenous
Procedure, shortened: (§5)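 Anesthetized (pentobarbital Na 15 mg/kg + barbital 220 mg/kg ip), tracheotomized male Charles River CD rats, 380–500 g, femoral cannulas, heated board at 37 °C. Control pressor responses to angiotensin I 0.3 μg/kg then angiotensin II 0.1 μg/kg iv; drug iv in 0.9% saline (free base), AI and AII repeated at 5-min intervals, cumulative 0.01–0.81 mg/kg. Peak arterial pressure rise versus control.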

Rattus norvegicus [7] = experiment: Decrease in systolic blood pressure of Spontaneous Hypertensive Rats (SHR) pretreated with hydrochlorothiazide upon oral administration at 3 mm/kg; assay type: functional, Artery
Procedure, shortened: (§6)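 Male SHR, 13 weeks old, given HCTZ 25 mg/kg po in 0.25% methylcellulose daily for 3 days. Drug given orally in water (5 mL/kg) 1 h after the third dose. Tail-cuff systolic pressure and pulse-count heart rate taken 1.5 h later after 20 min warming at 38 °C. ANOVA with Duncan's test; ED30 by linear regression.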

Rattus norvegicus [8] = experiment: Change in heart rate was determined at a dose 10 mg/kg; assay type: functional; procedure, shortened: as §6
Rattus norvegicus [9] = experiment: Effect on systolic blood pressure was determined in renal hypertensive rat, administered orally at a dose 10 mg/kg; assay type: functional, Artery; details: route oral; procedure, shortened: as §3
Rattus norvegicus [10] = experiment: Hypotensive activity was determined in low-sodium treated rat, dose 30 mg/kg administered orally at 2 hr; assay type: functional; details: route oral
Procedure, shortened: (§7)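 Male CD rats, 11 weeks old, kept on a sodium-deficient diet for 3 weeks and fasted overnight, were dosed orally with aqueous solutions (5 mL/kg), water as control. Systolic pressure measured by tail cuff at the stated post-dose time. ANOVA with Duncan's test.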

Rattus norvegicus [11] = experiment: Decrease in systolic blood pressure of Spontaneous Hypertensive Rats (SHR) pretreated with hydrochlorothiazide upon oral administration at 10 mm/kg; assay type: functional, Artery; procedure, shortened: as §6
Rattus norvegicus [12] = experiment: Percent change was determined in bradykinin depressor response in anesthetized normotensive rat, administered intravenously at dose 0.030 mg/kg; assay type: functional; details: dose 0.03 mg/kg; route intravenous; procedure, shortened: as §2
Rattus norvegicus [13] = organism: Rattus norvegicus; experiment: Dose required to reduce systolic blood pressure by 30 mmHg in renal hypertensive rat; assay type: functional; details: Artery; procedure, shortened: as §3
Rattus norvegicus [14] = experiment: Change in heart rate was determined in renal hypertensive rat, administered orally at a dose 3 mg/kg; assay type: functional; details: route oral; procedure, shortened: as §3
Rattus norvegicus [15] = experiment: Activity against the bradykinin Response in anesthetized normotensive rat, administered intravenously at dose 0.010 mg/kg; assay type: functional; details: dose 0.01 mg/kg; route intravenous; procedure, shortened: as §1
Rattus norvegicus [16] = experiment: Effect on vasopressor response caused by angiotensin I (AI) in anesthetized normotensive rat, administered intravenously at dose 0.27 mg/kg; assay type: functional; details: route intravenous
Procedure, shortened: (§8)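 Male Charles River CD rats, 380–500 g, anesthetized with pentobarbital Na 15 mg/kg plus barbital 220 mg/kg ip, held at 37 °C. Femoral artery pressure recorded. AI 0.3 μg/kg and AII 0.1 μg/kg given iv as challenges. Cumulative iv drug in saline, 0.01–0.81 mg/kg, each dose followed by AI/AII challenges at 5-min intervals. ED50 = 50% change from control response, by linear regression.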

Canis familiaris [17] = experiment: Effect on pressor response of angiotensin II in anesthetized dog, dose 0.9 mg/kg administered intravenously; assay type: functional, Canis lupus familiaris; details: route intravenous
Procedure, shortened: (§9)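 Mongrel dogs, 7.3–15.5 kg, anesthetized with barbital/pentobarbital iv, tracheotomized and vagotomized, n = 4. Cumulative iv doses in saline (0.2 mL/kg) spaced 30 min apart. AI and AII 1 μg/kg iv challenges given after each dose; the second pre-dose set served as control.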

Canis familiaris [18] = experiment: Effect on pressor response of angiotensin I in anesthetized dog, dose 0.3 mg/kg administered intravenously; assay type: functional, Canis lupus familiaris; details: route intravenous; procedure, shortened: as §9
Rattus norvegicus [19] = experiment: Effect on systolic blood pressure was determined in renal hypertensive rat, administered orally at a dose 30 mg/kg; assay type: functional, Artery; details: route oral; procedure, shortened: as §3
Rattus norvegicus [20] = organism: Rattus norvegicus; experiment: Dose required to reduce systolic blood pressure by 30 mmHg; assay type: functional; details: Artery; procedure, shortened: as §6
Canis familiaris [21] = experiment: Effect on pressor response of angiotensin I in conscious dog at 60-65 min, dose 0.5 mg/kg administered orally; assay type: functional, Canis lupus familiaris; details: route oral; procedure, shortened: as §4
Rattus norvegicus [22] = experiment: Percent decrease in angiotensin I pressor response was measured in rat, administered intravenously at dose 0.010 mg/kg; assay type: functional; details: dose 0.01 mg/kg; route intravenous; procedure, shortened: as §5
Rattus norvegicus [23] = experiment: Effective dose to produce ACE inhibition in rat, administered intravenously; assay type: functional; details: iv; procedure, shortened: as §8
Rattus norvegicus [24] = experiment: Hypotensive activity was determined in low-sodium treated rat, dose 10 mg/kg administered orally at 5 hr; assay type: functional; details: route oral; procedure, shortened: as §7
Rattus norvegicus [25] = experiment: Change in heart rate was determined in renal hypertensive rat, administered orally at a dose 10 mg/kg; assay type: functional; details: route oral; procedure, shortened: as §3
Rattus norvegicus [26] = experiment: Activity against the bradykinin Response in anesthetized normotensive rat, administered intravenously at dose 0.0033 mg/kg; assay type: functional; details: route intravenous; procedure, shortened: as §1
Rattus norvegicus [27] = experiment: Change in heart rate was determined in renal hypertensive rat, administered orally at a dose 30 mg/kg; assay type: functional; details: route oral; procedure, shortened: as §3
Rattus norvegicus [28] = experiment: Hypotensive activity was determined in low-sodium treated rat, dose 10 mg/kg administered orally at 2 hr; assay type: functional; details: route oral; procedure, shortened: as §7

`CCOC(=O)[C@H](CCc1ccccc1)N[C@@H](C)C(=O)N1C(=O)CC[C@H]1C(=O)O` gave a Response (Rattus norvegicus [1]) of -61 mmHg, a Change (Rattus norvegicus [2]) of 69% and an Activity (Rattus norvegicus [3]) of 220 mmHg. It also gave an ED50 (Rattus norvegicus [4]) of 0.012 mg/kg, a Blood pressure (Canis familiaris [5]) of 48 mmHg and a Decrease (Rattus norvegicus [6]) of 92%. It also gave a Blood pressure (Rattus norvegicus [7]) of 211 mmHg, a Heart rate (Rattus norvegicus [8]) of 369 beats min-1 and an Activity (Rattus norvegicus [9]) of 204 mmHg. It also gave an Activity (Rattus norvegicus [10]) of 135 mmHg, a Blood pressure (Rattus norvegicus [11]) of 189 mmHg and a Change (Rattus norvegicus [12]) of 69%. For the same compound, the ED30 (Rattus norvegicus [13]) was 5.9 mg/kg, the Heart rate (Rattus norvegicus [14]) was 460 beats min-1 and the Response (Rattus norvegicus [15]) was -58 mmHg. The Response (Rattus norvegicus [16]) was 18 mmHg, the Blood pressure (Canis familiaris [17]) was 73 mmHg and the Blood pressure (Canis familiaris [18]) was 46 mmHg. The Activity (Rattus norvegicus [19]) was 204 mmHg, the ED30 (Rattus norvegicus [20]) was 3.5 mg/kg and the Blood pressure (Canis familiaris [21]) was 47 mmHg. The Decrease (Rattus norvegicus [22]) was 6%, the ED50 (Rattus norvegicus [23]) was 0.13 mg/kg and the Activity (Rattus norvegicus [24]) was 143 mmHg. The Heart rate (Rattus norvegicus [25]) was 438 beats min-1, the Response (Rattus norvegicus [26]) was -44 mmHg and the Heart rate (Rattus norvegicus [27]) was 481 beats min-1. It also gave an Activity (Rattus norvegicus [28]) of 148 mmHg.
